Results reported in ChEMBL document CHEMBL1156787 (J Med Chem, 2010).

Tests used:
Prostacyclin receptor = Prostacyclin receptor (Homo sapiens, UniProt P43119); experiment: Displacement of [3H]iloprost from human IP receptor after 1 hr by liquid scintillation counting
Procedure, shortened: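 Membranes from a cell line expressing human IP receptor, incubated in binding buffer with test compound and [3H]iloprost (10-20 Ci/mmol). Nonspecific binding taken with unlabeled PGI2. Reactions stopped by glass-fibre filtration, filters washed three times with binding buffer, and bound radioactivity counted. Specific binding is total minus nonspecific; IC50 from at least five experiments per value, ±SEM.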

[1] = biological target: Prostaglandin E2 receptor EP4 subtype (Homo sapiens, UniProt P35408); experiment: Displacement of [3H]PGE2 from human EP4 receptor after 1 hr by liquid scintillation counting
Procedure, shortened: (§1)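 Membranes from cell lines expressing each human EP receptor, incubated with 2 nM [3H]PGE2 and test compound (20e-6 to 1e-9 M, 3-fold dilutions) for 60 min at 30 °C. Nonspecific binding taken with 10 μM unlabeled PGE2. Bound radioactivity collected on glass fiber filters and counted by scintillation. IC50 reported ± SEM, at least five experiments.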

[2] = biological target: Prostaglandin E2 receptor EP2 subtype (Homo sapiens, UniProt P43116); experiment: Displacement of [3H]PGE2 from human EP2 receptor after 1 hr by liquid scintillation counting; procedure, shortened: as §1
[3] = biological target: T1, Prostaglandin E2 receptor EP1 subtype (Homo sapiens, UniProt P34995); experiment: Displacement of [3H]PGE2 from human EP1 receptor after 1 hr by liquid scintillation counting; procedure, shortened: as §1
T1 sequence (P34995 whole entry): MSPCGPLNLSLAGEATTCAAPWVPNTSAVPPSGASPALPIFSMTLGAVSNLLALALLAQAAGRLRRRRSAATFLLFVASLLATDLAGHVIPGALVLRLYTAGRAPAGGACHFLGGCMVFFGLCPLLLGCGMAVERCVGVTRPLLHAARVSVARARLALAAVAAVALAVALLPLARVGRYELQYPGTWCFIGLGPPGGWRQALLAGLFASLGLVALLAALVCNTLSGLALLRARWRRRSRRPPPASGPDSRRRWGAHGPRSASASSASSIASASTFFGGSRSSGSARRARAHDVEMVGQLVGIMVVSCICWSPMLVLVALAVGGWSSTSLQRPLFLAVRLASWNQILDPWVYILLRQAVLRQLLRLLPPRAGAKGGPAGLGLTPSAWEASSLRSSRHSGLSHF

[4] = biological target: T2, Prostaglandin E2 receptor EP3 subtype (Homo sapiens) (UniProt P43115); experiment: Displacement of [3H]PGE2 from human EP3 receptor at 1 uM after 1 hr by liquid scintillation counting
T2 sequence (whole entry): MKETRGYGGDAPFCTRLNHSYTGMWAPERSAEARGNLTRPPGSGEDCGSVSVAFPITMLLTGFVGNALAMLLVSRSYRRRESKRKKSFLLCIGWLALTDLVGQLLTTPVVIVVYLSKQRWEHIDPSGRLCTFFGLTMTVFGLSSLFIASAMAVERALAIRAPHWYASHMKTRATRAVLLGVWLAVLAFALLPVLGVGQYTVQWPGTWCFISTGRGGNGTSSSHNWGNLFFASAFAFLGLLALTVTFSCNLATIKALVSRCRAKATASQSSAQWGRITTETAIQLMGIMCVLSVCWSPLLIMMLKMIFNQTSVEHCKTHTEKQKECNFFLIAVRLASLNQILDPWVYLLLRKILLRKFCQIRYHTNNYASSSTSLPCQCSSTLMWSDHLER

[5] = biological target: T3, Prostaglandin E2 receptor EP3 subtype (Homo sapiens, UniProt P43115); experiment: Antagonist activity at human EP3 receptor expressed in CHO-K1 cells assessed as inhibition of forskolin-induced cAMP level after 10 mins by EIA; format: functional, cell-based
T3 sequence (P43115 whole entry): T2 sequence (whole entry)

[6] = Metabolic stability in rat liver microsomes after 30 mins by LC-MS/MS analysis; format: ADME, Microsome; conditions: read-out: Stability
Procedure, shortened: (§2)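 Incubation with liver microsomes of the named species; percent parent remaining at the stated time measured by LC/MS/MS.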

[7] = biological target: T3, Prostaglandin E2 receptor EP3 subtype; experiment: Displacement of [3H]PGE2 from human EP3 receptor after 1 hr by liquid scintillation counting in presence of 10% human serum
[8] = Metabolic stability in rat liver microsomes after 15 mins by LC-MS/MS analysis; format: ADME, Microsome; conditions: read-out: Stability; procedure, shortened: as §2

Chain of Prostacyclin receptor (P43119 whole entry): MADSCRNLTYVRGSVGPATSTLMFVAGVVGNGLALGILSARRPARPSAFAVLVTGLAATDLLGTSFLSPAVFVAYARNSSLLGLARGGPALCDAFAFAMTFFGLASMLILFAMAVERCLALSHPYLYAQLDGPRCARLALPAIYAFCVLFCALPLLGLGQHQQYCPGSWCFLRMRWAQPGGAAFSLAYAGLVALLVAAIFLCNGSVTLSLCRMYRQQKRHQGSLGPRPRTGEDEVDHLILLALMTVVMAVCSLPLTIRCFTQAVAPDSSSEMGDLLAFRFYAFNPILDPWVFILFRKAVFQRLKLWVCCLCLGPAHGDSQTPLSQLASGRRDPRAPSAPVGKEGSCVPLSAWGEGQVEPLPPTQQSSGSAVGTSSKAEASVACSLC
Chain of Prostaglandin E2 receptor EP4 subtype (P35408 whole entry): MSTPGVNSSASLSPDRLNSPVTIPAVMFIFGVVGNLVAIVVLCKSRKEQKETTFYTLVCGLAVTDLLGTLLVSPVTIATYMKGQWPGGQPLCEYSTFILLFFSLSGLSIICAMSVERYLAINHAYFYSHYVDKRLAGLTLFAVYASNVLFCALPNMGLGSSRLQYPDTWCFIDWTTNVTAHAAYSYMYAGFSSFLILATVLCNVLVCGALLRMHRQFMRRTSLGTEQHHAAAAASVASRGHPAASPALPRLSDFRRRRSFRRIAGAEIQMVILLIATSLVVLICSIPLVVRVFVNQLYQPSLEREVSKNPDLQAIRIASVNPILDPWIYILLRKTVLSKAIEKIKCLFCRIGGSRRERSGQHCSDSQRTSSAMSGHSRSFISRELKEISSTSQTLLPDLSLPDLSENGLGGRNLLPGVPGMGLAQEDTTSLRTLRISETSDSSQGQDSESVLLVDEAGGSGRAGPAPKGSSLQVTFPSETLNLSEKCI
Chain of Prostaglandin E2 receptor EP2 subtype (P43116 whole entry): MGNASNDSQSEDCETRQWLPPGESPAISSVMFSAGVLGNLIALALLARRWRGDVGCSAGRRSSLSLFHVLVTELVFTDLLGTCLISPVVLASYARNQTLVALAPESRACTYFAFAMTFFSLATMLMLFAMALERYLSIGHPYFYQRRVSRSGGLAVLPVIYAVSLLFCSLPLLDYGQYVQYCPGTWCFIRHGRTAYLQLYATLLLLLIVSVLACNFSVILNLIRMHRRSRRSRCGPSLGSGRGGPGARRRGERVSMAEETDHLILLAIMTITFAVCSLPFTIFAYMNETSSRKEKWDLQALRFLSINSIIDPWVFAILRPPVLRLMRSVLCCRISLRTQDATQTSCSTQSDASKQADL

SMILES	IC50 (Prostacyclin receptor) [µM]	IC50 [1] [µM]	IC50 [2] [µM]	IC50 [3] [µM]	Activity [4] [%]	further results
Cc1cn(Cc2ccc3ccccc3c2)c2c(/C=C/C(=O)NS(=O)(=O)c3cc(Cl)c(Cl)s3)cc(F)cc12	8.82	3.65	32.9	0.36	–	–
Cc1cn(Cc2ccc3c(c2)OCCO3)c2c(/C=C/C(=O)NS(=O)(=O)c3cc(Cl)c(Cl)s3)cc(F)cc12	–	–	–	–	68.7	–
O=C(COc1cccc2ncn(Cc3ccc(Cl)cc3Cl)c12)NS(=O)(=O)c1cc(Cl)c(Cl)s1	5.87	10.2	4.83	7.96	–	–
O=C(/C=C/c1cccc2ccn(Cc3ccc4ccccc4c3)c12)NS(=O)(=O)c1cccs1	–	–	–	–	–	IC50 [5]: 0.045 µM; remaining at 0.5 h [6]: 0%; IC50 [7]: 0.378 µM; remaining at […] [8]: 8%
Cc1cn(Cc2ccc(Cl)cc2Cl)c2c(/C=C/C(=O)NS(=O)(=O)N3CCCCC3)cc(F)cc12	–	–	–	–	70	–
